Experimental findings from ChEMBL document CHEMBL5335784, “Discovery of a novel 1,3,4-oxadiazol-2-one-based NLRP3 inhibitor as a pharmacological agent to mitigate cardiac and metabolic complications in an experimental model of diet-induced metaflammation” (Eur J Med Chem, 2023) are described below.

Data set [1] in a line: Cytotoxicity against human THP-1 cells assessed as reduction in cell viability measured after 72 hr by MTT assay. Format: toxicity, cell-based. The note with it: read-out: TC50. The procedure, abridged: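 Undifferentiated THP-1 cells exposed to 0.1–100 μM compound for 72 h. Viability read by MTT reduction at 570 nm. TC50 from concentration–response; three experiments.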

The target of data set [2] is T1, NACHT, LRR and PYD domains-containing protein 3 (Homo sapiens, UniProt Q96P20). Briefly: Inhibition of NLRP3-dependent pyroptosis in PMA-differentiated human THP-1 cells assessed as inhibition of LPS/MSU-induced cell death at 10 uM by LDH assay. Format: cell-based.
T1 sequence (Q96P20 whole entry, the tested form may be a part): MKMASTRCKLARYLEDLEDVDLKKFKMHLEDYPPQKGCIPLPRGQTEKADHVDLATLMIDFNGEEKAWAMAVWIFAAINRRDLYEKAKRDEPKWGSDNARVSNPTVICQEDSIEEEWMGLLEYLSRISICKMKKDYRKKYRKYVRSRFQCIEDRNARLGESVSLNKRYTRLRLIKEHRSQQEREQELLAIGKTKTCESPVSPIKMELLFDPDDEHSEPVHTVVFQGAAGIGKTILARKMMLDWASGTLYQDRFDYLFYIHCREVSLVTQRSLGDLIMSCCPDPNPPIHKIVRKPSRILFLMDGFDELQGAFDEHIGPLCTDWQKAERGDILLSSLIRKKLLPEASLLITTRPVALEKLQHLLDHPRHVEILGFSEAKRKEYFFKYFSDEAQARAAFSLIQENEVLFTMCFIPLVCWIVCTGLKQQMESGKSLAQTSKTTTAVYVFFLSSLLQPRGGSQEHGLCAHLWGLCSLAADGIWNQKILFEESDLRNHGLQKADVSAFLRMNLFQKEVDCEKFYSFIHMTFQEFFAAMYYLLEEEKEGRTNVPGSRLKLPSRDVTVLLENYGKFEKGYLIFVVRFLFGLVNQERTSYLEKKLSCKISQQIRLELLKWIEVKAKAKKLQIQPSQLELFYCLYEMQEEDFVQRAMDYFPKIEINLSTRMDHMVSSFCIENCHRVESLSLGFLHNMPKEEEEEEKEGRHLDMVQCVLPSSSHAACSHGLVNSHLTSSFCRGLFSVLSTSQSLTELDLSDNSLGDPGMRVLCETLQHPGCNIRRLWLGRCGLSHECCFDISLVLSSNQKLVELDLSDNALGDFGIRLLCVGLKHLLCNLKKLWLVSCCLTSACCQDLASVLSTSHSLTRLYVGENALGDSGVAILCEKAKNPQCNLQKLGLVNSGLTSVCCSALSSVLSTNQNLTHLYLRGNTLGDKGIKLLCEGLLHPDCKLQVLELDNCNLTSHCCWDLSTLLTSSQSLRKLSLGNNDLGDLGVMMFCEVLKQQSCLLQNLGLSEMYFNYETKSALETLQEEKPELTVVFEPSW
Data set [3] addresses T1, NACHT, LRR and PYD domains-containing protein 3. The data set is described as follows: Inhibition of NLRP3 inflammasome activation in PMA-differentiated human THP-1 cells assessed as inhibition of LPS/ATP-induced IL-1 beta release pretreated for 4 hrs with LPS followed by incubation with compound for 1 hr and later treated with ATP for 1.5 hrs by ELISA. Format: cell-based. For orientation: ELISA stands for enzyme-linked immunosorbent assay.

Data set [4] concerns Rattus norvegicus. The data set is described as follows: Antiinflammatory activity against high fat diet fed-induced metaflammation Wistar rat model assessed as reduction in HFD-induced anthropometric alterations by measuring reduction in body weight gain at 20 mg/kg/day, ip administered for 4 weeks. Format: functional, organism-based. An outline of the steps:
(§1)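 Male Wistar rats on high-fat diet (60% kcal fat) or standard diet for 12 weeks; 20 mg/kg/day i.p. or vehicle (saline, 2% DMSO, 5% Cremophor-EL) over the last 28 days. Body weight recorded weekly. After sacrifice, abdominal, epididymal, retroperitoneal and perirenal fat, liver and heart excised and weighed. Cardiac somatic index = heart weight/body weight ×100. n=6–7 per group.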

The subject of data set [5] is Rattus norvegicus. Briefly: Antiinflammatory activity against high fat diet fed-induced metaflammation Wistar rat model assessed as reduction in HFD-induced anthropometric alterations by measuring reduction in abdominal fat deposition at 20 mg/kg/day, ip administered for 4 weeks. Format: functional, organism-based. An outline of the steps:
as §1

Data set [6] concerns Rattus norvegicus. Briefly: Antiinflammatory activity against high fat diet fed-induced metaflammation Wistar rat model assessed as reduction in HFD-induced anthropometric alterations by measuring reduction in epididymal fat deposition at 20 mg/kg/day, ip administered for 4 weeks. Format: functional, organism-based. The procedure, abridged: as §1
Data set [7] has as its system Rattus norvegicus. The data set is described as follows: Antiinflammatory activity against high fat diet fed-induced metaflammation Wistar rat model assessed as reduction in HFD-induced anthropometric alterations by measuring reduction in cardiac somatic index at 20 mg/kg/day, ip administered for 4 weeks. Format: functional, organism-based. An outline of the steps:
as §1

Data set [8] has as its system Rattus norvegicus. Briefly: Antiinflammatory activity against high fat diet fed-induced metaflammation Wistar rat model assessed as reduction in HFD-induced metabolic alterations by measuring reduction in triglyceride level in plasma at 20 mg/kg/day, ip administered for 4 weeks. Format: functional, organism-based. An outline of the steps:
(§2)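 Rats fed HFD or SD for 12 weeks, dosed 20 mg/kg/day i.p. in saline/2% DMSO/5% Cremophor-EL during the final 28 days. Serum obtained after sacrifice by centrifuging blood at 2000 x g, 10 min, 4 °C. Glucose read by glucometer; total, HDL and LDL cholesterol and triglycerides measured with commercial kits. n=6–7 per group.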

A short description of data set [9]: Effect on glyco-metabolic profile in standard diet fed Wistar rat assessed as effect on LDL cholesterol level in plasma at 20 mg/kg/day, ip administered for 4 weeks. Format: toxicity, organism-based. The note with it: in vivo, 672 h. An outline of the steps:
as §2

Data set [10] can be described thus: Effect on glyco-metabolic profile in standard diet fed Wistar rat assessed as effect on HDL cholesterol level in plasma at 20 mg/kg/day, ip administered for 4 weeks. Format: toxicity, organism-based. To be noted: in vivo, 672 h. The procedure, abridged: as §2
The test system of data set [11] is Rattus norvegicus. Briefly: Antiinflammatory activity against high fat diet fed-induced metaflammation Wistar rat model assessed as reduction in serum TNF-alpha level at 20 mg/kg/day, ip administered for 4 weeks by ELISA. Format: functional, organism-based. An outline of the steps: (§3)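 Male Wistar rats on HFD or SD for 12 weeks received 20 mg/kg/day i.p. (saline, 2% DMSO, 5% Cremophor-EL) or vehicle for the last 28 days. Circulating IL-1β, TNF-α, BNP and Gal-3 quantified by ELISA in blood collected after sacrifice. n=6–7 per group.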

Data set [12] deals with Rattus norvegicus. The data set is described as follows: Cardioprotective activity against high fat diet fed-induced metaflammation Wistar rat model assessed as reduction in myocardial damage by measuring reduction in plasma Gal-3level at 20 mg/kg/day, ip administered for 4 weeks by ELISA. Format: functional, organism-based. An outline of the steps:
as §3

Data set [13] in a line: Effect on LDH level in standard diet fed Wistar rat plasma at 20 mg/kg/day, ip administered for 4 weeks. Format: toxicity, organism-based. The note with it: in vivo, 672 h.
The nature of data set [14]: Effect on Gal-3 level in standard diet fed Wistar rat plasma at 20 mg/kg/day, ip administered for 4 weeks. Format: toxicity, organism-based. To be noted: in vivo, 672 h. The procedure, abridged:
as §3

In data set [15] the test system is Rattus norvegicus. Briefly: Cardioprotective activity against myocardial ischemia/reperfusion injury-induced contractile impairment and high fat diet fed obese Wistar rat model assessed as developed LVP recovery at 20 mg/kg/day, ip administered for 4 weeks followed by excised heart exposed to global ischemia for 30 mins and reperfusion for 120 mins and measured at the end of reperfusion (reference value: 32 +/-4 mmHg). Format: functional.

Data set [16] deals with Rattus norvegicus. Briefly: Cardioprotective activity against myocardial ischemia/reperfusion injury-induced contractile impairment and high fat diet fed obese Wistar rat model assessed as left ventricular end diastolic pressure at 20 mg/kg/day, ip administered for 4 weeks followed by excised heart exposed to global ischemia for 30 mins and reperfusion for 120 mins and measured at the end of reperfusion (reference value: 27 +/-1 mmHg). Format: functional.

The nature of data set [17]: Effect on left ventricular end diastolic pressure in high diet fed obese Wistar rat model at 20 mg/kg/day, ip administered for 4 weeks (reference value: 6+/-0.2 mm Hg). Format: toxicity, organism-based. The note with it: in vivo, 672 h.
Data set [18] relates to Rattus norvegicus. Briefly: Cardioprotective activity against ischemia/reperfusion-induced myocardial injury and standard diet fed Wistar rat model assessed as decrease in LDH activity in coronary effluents at 20 mg/kg/day, ip administered for 4 weeks followed by excised heart exposed to global ischemia for 30 mins and reperfusion for 120 mins and measured during first 30 mins of reperfusion by spectrophotometric analysis. Format: functional, organism-based. The procedure, abridged:
(§4)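 HFD or SD rats, dosed 20 mg/kg/day i.p. for the final 28 days, anaesthetised with ethyl carbamate (2 g/kg i.p.). Hearts Langendorff-perfused with Krebs–Henseleit buffer (pH 7.4, 37 °C, 12 ml/min); 40 min stabilization, 30 min global no-flow ischemia, 120 min reperfusion. Coronary effluent collected on ice before ischemia and at 10, 20, 30 min reperfusion; LDH activity by McQueen method. n=6–7.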

For data set [19], the system named is Rattus norvegicus. The data set is described as follows: Cardioprotective activity against ischemia/reperfusion-induced myocardial injury and high diet fed obese Wistar rat model assessed as decrease in LDH activity in coronary effluents at 20 mg/kg/day, ip administered for 4 weeks followed by excised heart exposed to global ischemia for 30 mins and reperfusion for 120 mins and measured during first 30 mins of reperfusion by spectrophotometric analysis. Format: functional, organism-based. An outline of the steps: as §4

Data set [20] relates to Rattus norvegicus. Briefly: Inhibition of ischemia/reperfusion-induced inflammation in ischemia/reperfusion-induced myocardial injury and standard diet fed Wistar rat model assessed as decrease in cardiac IL-1 beta level at 20 mg/kg/day, ip administered for 4 weeks followed by excised heart exposed to global ischemia for 30 mins and reperfusion for 120 mins by ELISA. Format: functional, organism-based. The procedure, abridged:
(§5)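 Male Wistar rats on standard or 60% kcal fat diet for 12 weeks; last 28 days i.p. 20 mg/kg/day in saline with 2% DMSO and 5% Cremophor-EL, or vehicle. Hearts perfused by Langendorff with KH buffer at 12 ml/min, 37°C, then 40 min stabilization, 30 min global no-flow ischemia and 120 min reperfusion. Cytokines measured in LV tissue; n=6–7 per group.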

In data set [21] the test system is Rattus norvegicus. The data set is described as follows: Inhibition of ischemia/reperfusion-induced inflammation in ischemia/reperfusion-induced myocardial injury and high fat diet fed obese Wistar rat model assessed as decrease in cardiac TNF-alpha level at 20 mg/kg/day, ip administered for 4 weeks followed by excised heart exposed to global ischemia for 30 mins and reperfusion for 120 mins by ELISA. Format: functional, organism-based. The procedure, abridged: as §5

The source made the active and inactive calls. No cut-off for these calls is given here.

As a reminder, the inhibition is the drop in the measured response relative to a control, in per cent. The IC50 is the concentration needed to halve the response being measured. With `CCOC(=O)Cn1nc(Cc2ccccc2Cl)oc1=O`, in data set [1], the CC50 at 72 h amounted to 76.5 µM. Further, the inhibition in [2] worked out at 61.6%. Moreover, the IC50 in [3] is 16.6 µM. Also, the outcome in the data set on Rattus norvegicus [4] was inactive. Further, the result in the data set with Rattus norvegicus [5], in the data set on Rattus norvegicus [6], with Rattus norvegicus [7], with Rattus norvegicus [8], with Rattus norvegicus [11] and in the data set on Rattus norvegicus [12] was Active. Further, the result with Rattus norvegicus [18] and with Rattus norvegicus [19] was Active. The Activity result in data set [9] is reported as “Non-Toxic”; in data set [10] it was “Non-Toxic”; in [13], “Non-Toxic”; in [14] it was “Non-Toxic”; with Rattus norvegicus [15], 65 mmHg; in the data set on Rattus norvegicus [16], 18 mmHg. In data set [17], this compound had an Activity of 4 mmHg. Besides, the inhibition result in the data set on Rattus norvegicus [20] and with Rattus norvegicus [21] was “Active” in each case.
